CHRM5 antagonist: antagonists of human muscarinic M5 receptor (CHRM5). P08912. CHO-hM5 cells, Fluo-8 calcium fluorescence, ACh EC80. inhibition, % at 3 µM. 0.59% of 360,000 active. AID 624040;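 active means inhibition above a per-plate cutoff, the mean of that plate's test compounds plus 3 SD, cut at about 27% in these data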;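 further: 0% = acetylcholine EC80 with DMSO and 100% = DMSO without agonist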
CHRM5 PAM: potentiates acetylcholine response at human M5 receptor; P08912; CHO-K1 hM5, Fluo-8 calcium, ACh EC20 PAM; 0% = ACh EC20, 100% = ACh EC100; activation, % at 3 µM; 0.3% of 360,000 active;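 active means activation above the run cutoff, the mean activation of all test compounds plus 3 SD, cut at about 18% in these data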
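system = human M5 receptor in CHO-K1 cells | compound = one concentration, 3 µM final (nominal) | schedule = Post-acetylcholine fluorescence recording 140 s | signal = Fluo-8 calcium dye fluorescence, kinetic read | benchmarks = low control EC20 acetylcholine (0%), high control EC100 acetylcholine (100%) | repeats = singlicate, one well per test compound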
CHRM1 antagonist: antagonists of human M1 muscarinic receptor; P11229; CHO-K1 hM1, Fluo-8 calcium fluorescence, ACh EC80 antagonist; inhibition, % at 3 µM; 1.3% of 360,000 active;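 active means percent inhibition above its own plate's cutoff, namely the mean of that plate's compound wells plus 3 SD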;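 further: peak over basal fluorescence ratio during 140 s after agonist addition; 0% = ACh EC80 plus DMSO and 100% = DMSO alone without agonist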
Target sequence (P11229 whole entry, looked up): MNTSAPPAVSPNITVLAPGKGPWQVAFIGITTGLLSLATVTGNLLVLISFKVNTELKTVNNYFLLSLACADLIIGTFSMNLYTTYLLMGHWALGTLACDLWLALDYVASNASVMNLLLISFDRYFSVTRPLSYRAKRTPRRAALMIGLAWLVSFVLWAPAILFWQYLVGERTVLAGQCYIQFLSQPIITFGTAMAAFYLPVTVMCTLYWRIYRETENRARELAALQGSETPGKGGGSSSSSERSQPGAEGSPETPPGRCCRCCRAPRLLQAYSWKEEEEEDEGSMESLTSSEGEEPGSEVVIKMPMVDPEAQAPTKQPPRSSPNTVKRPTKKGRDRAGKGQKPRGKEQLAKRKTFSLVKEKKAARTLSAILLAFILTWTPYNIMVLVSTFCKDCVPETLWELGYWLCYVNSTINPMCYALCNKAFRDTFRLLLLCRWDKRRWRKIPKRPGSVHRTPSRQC
CHRM1 PAM: human CHRM1 positive allosteric modulation. 0.088% of 360,000 active. activation, % at 3 µM. CHO-K1 hM1, Fluo-8 calcium fluorescence, ACh EC20; 0% = ACh EC20, 100% = maximal ACh; in the data active means activation above about 19%, passing the limit was not always enough
CHRM1 agonist: agonists of human M1 muscarinic receptor; CHO-K1 hM1, Fluo-8 calcium fluorescence, agonist mode; 0% DMSO, 100% acetylcholine EC100; P11229; activation, % at 3 µM; 0.33% of 360,000 active; AID 588814;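 active means activation above the run's mean compound activation plus 3 SD, cut at about 16% in these data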;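 further: peak over basal fluorescence ratio within a 140 s kinetic read after compound addition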
CHRM5 agonist: agonists of human muscarinic M5 receptor (CHRM5). 0.19% of 360,000 active. P08912. activation, % at 3 µM. CHO-K1 hM5 cells, Fluo-8 calcium fluorescence; 0% DMSO wells, 100% maximal acetylcholine response;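 active means activation above the run's mean over test compounds plus 3 SD, cut at about 23% in these data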;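 further: signal is peak over basal fluorescence ratio across the kinetic read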
* = called active by the depositor. A selection: hits, their analogues and other compounds. The true share with any hit is near 2.1%.

SMILES | CHRM5 antagonist | CHRM5 PAM | CHRM1 antagonist | CHRM1 PAM | CHRM1 agonist | CHRM5 agonist
O=C(Nc1cccc(C(=O)O)c1)/C(=C\c1cccc([N+](=O)[O-])c1)NC(=O)c1ccc(Br)cc1 | -1 | 3 | 61* | -21 | -6 | 0
COc1cc2c(cc1NC(=O)C(C)Sc1ccc(NC(C)=O)cc1)oc1ccccc12 (configuration not stated) | 30* | -18 | 19 | -7 | 1 | 6
Cc1ccccc1C(=O)NN1C(=O)CSC1=S | -6 | -2 | -8 | 6 | -1 | 1
O=C(CSc1ccccc1C(=O)N1CCN(c2ccc([N+](=O)[O-])cc2)CC1)N1CCCC1 | 11 | -16 | 24 | -16 | -5 | 2
Cc1ccc2nc(NC(=O)C3CCN(S(=O)(=O)c4cc([N+](=O)[O-])ccc4Cl)CC3)sc2c1 | 30* | -13 | 28 | -17 | -9 | -2
CCOC(=O)CSc1nnc2cc(C)c3ccccc3n12 | 0 | 5 | -13 | 19* | -4 | -4
c1cc2c(cc1C1CCCN1)OCCCO2 (configuration not stated) | -1 | -14 | 28* | -11 | -3 | -12
COc1ccc(Cl)cc1C(=O)NCC(c1ccco1)N1CCCC1 (configuration not stated) | 1 | -2 | 14 | -12 | -5 | -7
COc1ccc(C(=O)N2CCC2(C)C(=O)O)cc1F (configuration not stated) | -1 | -2 | -14 | 4 | -1 | 2
Cc1ccc(C(=O)CSc2nnc(-c3cccs3)n2C)o1 | -3 | 3 | -6 | 6 | -11 | 0
O=[N+]([O-])/C=C/c1cn(Cc2ccc(Cl)cc2)c2ccccc12 | 33* | 7 | 15 | 14 | -4 | 1
Cc1cc(Cl)c(OCCOCCN2CCCC(C)C2)c(Br)c1 (configuration not stated) | 9 | -10 | 62* | -28 | -7 | -16
Cc1ccc2oc(=O)c3cc(C(=O)NCCCN4CCc5ccccc5C4)sc3c2c1 | -2 | -1 | 25* | -21 | -14 | -4
O=Cc1cn(CC(=O)Nc2ccc3c(c2)OCO3)c2ccccc12 | 27* | -20 | 27 | -28 | 2 | 7
COc1ccc(-c2nc(-c3ccc(NC(=O)c4ccncc4)cc3)no2)cc1OC | 8 | -16 | 39* | -21 | 0 | 7
Cc1ccc(-c2c(C)n([O-])c3c([n+]2=O)CCC3)o1 | 1 | 4 | -15 | 9 | -1 | -2
O=C1CCN(Cc2ccccc2)C=C1c1ccc(Br)cc1 | 15 | -12 | -5 | 3 | -1 | 2
CC(=O)Nc1ccc(NC(=O)Nc2cc(C)cc(C)c2)cc1 | 8 | -2 | -7 | 10 | -2 | -6
C/C(=N\OCc1ccc(C#N)cc1)c1ccc(S(=O)(=O)N(C)C)cc1 | 28* | -18 | 28 | -18 | -3 | 1
CC1=NN2C(=N)/C(=C\c3cc(C)n(-c4ccccc4)c3C)C(=O)N=C2S1 | 2 | 2 | 0 | 0 | -4 | -1
CC(=O)Nc1cccc(Oc2nc(C)cc(C)c2C#N)c1 | -7 | 3 | -1 | 2 | 1 | 0
Cc1cccc(NC(=O)CSc2nccn2Cc2ccco2)c1C | -37 | 20* | -3 | 20 | 4 | -2
CCOC(=O)CNC1CC(=O)N(c2ccc(Br)cc2)C1=O (configuration not stated) | -6 | 21* | -13 | 10 | -1 | 5
COc1cc(/C=C2\SC(=S)N(C(C(=O)O)c3ccccc3)C2=O)ccc1O (configuration not stated) | 27* | -20 | 6 | -9 | 17* | 40*
Cc1cc(Cl)ccc1OCC(=O)NCC(c1cccs1)N1CCOCC1 (configuration not stated) | -2 | -2 | 6 | -3 | -1 | 2
O=C(O)COc1ccccc1/C=N/NC(=O)COc1ccc(-c2ccccc2)cc1 | 24 | -8 | -16 | 13 | -3 | -4
CSc1nnc(N(CCC#N)CCC#N)s1 | -4 | 40* | -1 | 3 | -4 | -4
COCCCn1c(SCC(=O)NC(C)C)nnc1-c1ccccc1 | -15 | 19* | -20 | 2 | -1 | -1
CC(C)C[C@H]1CNC(=O)C(=O)N1CC1CCN(CC2CCC(C)CC2)CC1 (some centres not stated) | 0 | 4 | 39* | -19 | -11 | -2

Screening data from PubChem.
